Tests used:
[1] = substrate: CC1=C(CCCCCC(=O)NCCCNCCCNC(=O)CCCCCC2=C(C)C(=O)c3ccccc3C2=O)C(=O)c2ccccc2C1=O; assay: (§1) Vmax is the maximum velocity of the TcTR (Trypanosoma cruzi trypanothione reductase) catalyzed NADH oxidation.
[2] = substrate: CC1=C(CCCCC(=O)NCCCN2CCN(CCCNC(=O)CCCCC3=C(C)C(=O)c4cccc(O)c4C3=O)CC2)C(=O)c2c(O)cccc2C1=O; assay: as §1
[3] = substrate: CC1=C(CCCC(=O)NCCCNCCCNC(=O)CCCC2=C(C)C(=O)c3cccc(O)c3C2=O)C(=O)c2c(O)cccc2C1=O; assay: Vmax is the maximum velocity of the TcTR (Trypanosoma cruzi trypanothione reductase) catalyzed NADPH oxidation.
[4] = substrate: CC1=C(CCCC(=O)NCCCCNCCCNC(=O)CCCC2=C(C)C(=O)c3cccc(O)c3C2=O)C(=O)c2c(O)cccc2C1=O; assay: as above
[5] = substrate: CC1=C(CCCCC(=O)NCCCCNCCCNC(=O)CCCCC2=C(C)C(=O)c3ccccc3C2=O)C(=O)c2ccccc2C1=O; assay: as above
[6] = substrate: CC1=C(CCC(=O)NCCCCNCCCNC(=O)CCC2=C(C)C(=O)c3ccccc3C2=O)C(=O)c2ccccc2C1=O; assay: as above
[7] = substrate: CC1=C(CCC(=O)NCCCNCCCNC(=O)CCC2=C(C)C(=O)c3cccc(O)c3C2=O)C(=O)c2c(O)cccc2C1=O; assay: (§2) The Michaelis-Menten constant for NADPH oxidation by TcTR (Trypanosoma cruzi trypanothione reductase)
In short: (§3)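 Recombinant TcTR (0.6 U) in 20 mM Hepes, 1 mM EDTA, 0.15 M KCl, pH 7.25 at 22 °C, with 200 µM NADPH and naphthoquinone at five concentrations (0–100 µM) in 1% DMSO. NADPH oxidation at 340 nm; intrinsic oxidase rate not subtracted. Km and Vmax from nonlinear Michaelis–Menten fit; kcat and kcat/Km calculated.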

[8] = substrate: CC1=C(CCCC(=O)NCCCNCCCNC(=O)CCCC2=C(C)C(=O)c3cccc(O)c3C2=O)C(=O)c2c(O)cccc2C1=O; assay: as §2; in short: as §3
[9] = substrate: CC1=C(CCCC(=O)NCCCCNCCCNC(=O)CCCC2=C(C)C(=O)c3ccccc3C2=O)C(=O)c2ccccc2C1=O; assay: as §2; in short: as §3
[10] = substrate: CC1=C(CCCCC(=O)NCCCNCCCNC(=O)CCCCC2=C(C)C(=O)c3ccccc3C2=O)C(=O)c2ccccc2C1=O; assay: as §2; in short: as §3
[11] = substrate: CC1=C(CCC(=O)NCCCCNCCCNC(=O)CCC2=C(C)C(=O)c3cccc(O)c3C2=O)C(=O)c2c(O)cccc2C1=O; assay: as §2; in short: as §3
[12] = substrate: CC1=C(CCCCC(=O)NCCCN2CCN(CCCNC(=O)CCCCC3=C(C)C(=O)c4ccccc4C3=O)CC2)C(=O)c2ccccc2C1=O; assay: as §2; in short: as §3
[13] = substrate: CC1=C(CCCC(=O)NCCCN2CCN(CCCNC(=O)CCCC3=C(C)C(=O)c4ccccc4C3=O)CC2)C(=O)c2ccccc2C1=O; assay: as §2; in short: as §3
[14] = substrate: CC1=CC(=O)c2ccccc2C1=O; assay: as §2; in short: as §3
[15] = substrate: CC1=C(CCCC(=O)NCCCCNCCCNC(=O)CCCC2=C(C)C(=O)c3cccc(O)c3C2=O)C(=O)c2c(O)cccc2C1=O; assay: as §2; in short: as §3
[16] = substrate: CC1=C(CCCCC(=O)NCCCNCCCNC(=O)CCCCC2=C(C)C(=O)c3cccc(O)c3C2=O)C(=O)c2c(O)cccc2C1=O; assay: as §2; in short: as §3
[17] = substrate: CC1=C(CCCCCC(=O)NCCCNCCCNC(=O)CCCCCC2=C(C)C(=O)c3cccc(O)c3C2=O)C(=O)c2c(O)cccc2C1=O; assay: as §2; in short: as §3
[18] = substrate: CC1=C(CCCC(=O)NCCCN2CCN(CCCNC(=O)CCCC3=C(C)C(=O)c4cccc(O)c4C3=O)CC2)C(=O)c2c(O)cccc2C1=O; assay: as §2; in short: as §3
[19] = substrate: CC1=C(CCC(=O)NCCCNCCCNC(=O)CCC2=C(C)C(=O)c3ccccc3C2=O)C(=O)c2ccccc2C1=O; assay: as §2; in short: as §3
[20] = substrate: CC1=C(CCCCCC(=O)NCCCCNCCCNC(=O)CCCCCC2=C(C)C(=O)c3cccc(O)c3C2=O)C(=O)c2c(O)cccc2C1=O; assay: as §2; in short: as §3
[21] = substrate: CC1=C(CCCCCC(=O)NCCCN2CCN(CCCNC(=O)CCCCCC3=C(C)C(=O)c4ccccc4C3=O)CC2)C(=O)c2ccccc2C1=O; assay: as §2; in short: as §3
[22] = substrate: CC1=C(CCCCCC(=O)NCCCNCCCNC(=O)CCCCCC2=C(C)C(=O)c3ccccc3C2=O)C(=O)c2ccccc2C1=O; assay: as §2; in short: as §3
[23] = substrate: CC1=C(CCCCCC(=O)NCCCN2CCN(CCCNC(=O)CCCCCC3=C(C)C(=O)c4cccc(O)c4C3=O)CC2)C(=O)c2c(O)cccc2C1=O; assay: as §2; in short: as §3
[24] = substrate: CC1=C(CCCCCC(=O)NCCCCNCCCNC(=O)CCCCCC2=C(C)C(=O)c3ccccc3C2=O)C(=O)c2ccccc2C1=O; assay: as §2; in short: as §3
[25] = substrate: CC1=C(CCCCC(=O)NCCCN2CCN(CCCNC(=O)CCCCC3=C(C)C(=O)c4cccc(O)c4C3=O)CC2)C(=O)c2c(O)cccc2C1=O; assay: as §2; in short: as §3
[26] = substrate: CC1=C(CCC(=O)NCCCN2CCN(CCCNC(=O)CCC3=C(C)C(=O)c4ccccc4C3=O)CC2)C(=O)c2ccccc2C1=O; assay: as §2; in short: as §3
[27] = substrate: CC1=C(CCCCC(=O)NCCCCNCCCNC(=O)CCCCC2=C(C)C(=O)c3ccccc3C2=O)C(=O)c2ccccc2C1=O; assay: as §2; in short: as §3
[28] = substrate: CC1=C(CCC(=O)NCCCCNCCCNC(=O)CCC2=C(C)C(=O)c3ccccc3C2=O)C(=O)c2ccccc2C1=O; assay: as §2; in short: as §3
[29] = substrate: CC1=CC(=O)c2c(O)cccc2C1=O; assay: as §2; in short: as §3
[30] = substrate: CC1=C(CCCC(=O)NCCCNCCCNC(=O)CCCC2=C(C)C(=O)c3ccccc3C2=O)C(=O)c2ccccc2C1=O; assay: as §2; in short: as §3
[31] = substrate: CC1=C(CCCCC(=O)NCCCCNCCCNC(=O)CCCCC2=C(C)C(=O)c3cccc(O)c3C2=O)C(=O)c2c(O)cccc2C1=O; assay: as §2; in short: as §3
[32] = substrate: CC1=C(CCC(=O)NCCCN2CCN(CCCNC(=O)CCC3=C(C)C(=O)c4cccc(O)c4C3=O)CC2)C(=O)c2c(O)cccc2C1=O; assay: as §2; in short: as §3

B1: Trypanothione reductase (Trypanosoma cruzi), P28593 (protein)
chain: MMSKIFDLVVIGAGSGGLEAAWNAATLYKKRVAVIDVQMVHGPPFFSALGGTCVNVGCVPKKLMVTGAQYMEHLRESAGFGWEFDRTTLRAEWKKLIAVKDEAVLNINKSYEEMFRDTEGLEFFLGWGSLESKNVVNVRESADPASAVKERLETENILLASGSWPHMPNIPGIEHCISSNEAFYLPEPPRRVLTVGGGFISVEFAGIFNAYKPKDGQVTLCYRGEMILRGFDHTLREELTKQLTANGIQILTKENPAKVELNADGSKSVTFESGKKMDFDLVMMAIGRSPRTKDLQLQNAGVMIKNGGVQVDEYSRTNVSNIYAIGDVTNRVMLTPVAINEAAALVDTVFGTNPRKTDHTRVASAVFSIPPIGTCGLIEEVASKRYEVVAVYLSSFTPLMHNISGSKYKTFVAKIITNHSDGTVLGVHLLGDNAPEIIQGVGICLKLNAKISDFYNTIGVHPTSAEELCSMRTPSYYYVKGEKMEKPSEASL
Vmax [1]: 0.09 µM/min/mg | Vmax [2]: 5.13 µM/min/mg | Vmax [3]: 4.29 µM/min/mg | Vmax [4]: 4 µM/min/mg | Vmax [5]: 1.11 µM/min/mg | Vmax [6]: 1.83 µM/min/mg | Km [7]: 230 µM | Km [8]: 55 µM | Km [9]: 74 µM | Km [10]: 37 µM | Km [11]: 48 µM | Km [12]: 16 µM | Km [13]: 12 µM | Km [14]: 21 µM | Km [15]: 93 µM | Km [16]: 28 µM | Km [17]: 28 µM | Km [18]: 52 µM | Km [19]: 47 µM | Km [20]: 37 µM | Km [21]: 12 µM | Km [22]: 3 µM | Km [23]: 8 µM | Km [24]: 21 µM | Km [25]: 17 µM | Km [26]: 14 µM | Km [27]: 16 µM | Km [28]: 30 µM | Km [29]: 15 µM | Km [30]: 23 µM | Km [31]: 20 µM | Km [32]: 78 µM

From ChEMBL document CHEMBL1134791, “2- and 3-substituted 1,4-naphthoquinone derivatives as subversive substrates of trypanothione reductase and lipoamide dehydrogenase from Trypanosoma cruzi: synthesis and correlation between redox cycling activities and in vitro cytotoxicity” (J Med Chem, 2001)
